# Assay: Toxicity in Balb/c nu/nu athymic mouse xenografted with human 22Rv1 cells assessed as effect on body weight at 50 mg/kg, ip dosed twice per week for 6 weeks by H and E staining dependent light microscopy based histopathological analysis
# Format: organism-based, CWR22R
# Conditions: in vivo, 1008 h
# Summary of the method: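 Mice carrying 22Rv1 xenografts received intraperitoneal injections. The vehicle control group had n=15 and each treated dose group had n=10. Average body weights were compared between treated and vehicle-control mice.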
smiles,measurement,value
Cc1ccc(NC(=O)c2cc3cccc(O)c3oc2=N)cc1,Activity,Non-Toxic

# Reference: ChEMBL document CHEMBL4619820, “Development of Novel AKR1C3 Inhibitors as New Potential Treatment for Castration-Resistant Prostate Cancer” (J Med Chem, 2020)
